# ERAP1 inh – ERAP1 (human) enzyme inhibition | recombinant ERAP1, Leu-AMC fluorescence, 60 min | inhibition, % at 10.7 µM | actives 0.15% (n = 340,000) | Q9NZ08;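 active = mean replicate inhibition of at least 30%, or all replicates individually reaching that 30% level; inactive = mean below 30% and not every replicate reaching it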;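 also: 0% = neutral control wells and 100% = L-leucinethiol positive control wells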
# AF4-AF9 inh – inhibitors of human MLL-AF4/AF9 interaction; actives 0.47% (n = 350,000); AlphaScreen, biotin-AF4 peptide binding to FLAG-AF9; inhibition, % at 10 µM; P42568;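 active = every replicate reaching a set inhibition limit, whatever the replicate mean, cut at about 25% in these data; inconclusive = mean inhibition reaches that limit but some replicates miss it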;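 also: 0% = plate neutral control median and 100% = total signal loss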
# Ecoli rRNA inh – inhibits bacterial ribosomal RNA function over humanized ribosomes; E. coli WT GFP vs humanized-ribosome RFP mutants, fluorescence, 24 h; hits give low values; DMSO median 0, no signal -100; GFP signal change (wild-type ribosome), % (no concentration beside the values); actives 1.6% (n = 350,000);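 active = significant combined selectivity score with lowered wild-type GFP, culture density cut under 30%, mutant RFP and density less affected; inactive = any of these conditions unmet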
# SIRT5 inh – sirtuin-5 (human) deacylase inhibition; AID 652115; Purified SirT5, succinyl-peptide AMC, trypsin-coupled fluorescence; actives 1.1% (n = 330,000); inhibition, % at 15 µM; Q9NXA8; in the data active = inhibition above about 15%; inconclusive = no clear call, values can overlap the other calls
# Target sequence (Q9NXA8 whole entry, looked up): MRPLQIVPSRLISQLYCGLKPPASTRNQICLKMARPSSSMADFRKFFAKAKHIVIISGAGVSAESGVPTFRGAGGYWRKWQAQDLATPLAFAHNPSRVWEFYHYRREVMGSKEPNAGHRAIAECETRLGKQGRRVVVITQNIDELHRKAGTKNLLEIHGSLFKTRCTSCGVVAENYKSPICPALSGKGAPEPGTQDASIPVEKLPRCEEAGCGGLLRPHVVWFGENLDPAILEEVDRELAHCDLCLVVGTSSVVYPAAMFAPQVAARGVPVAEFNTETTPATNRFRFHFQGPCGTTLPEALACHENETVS
# E-sel inducer – induces E-selectin expression in human endothelial cells. P16581. HUVEC E-selectin immunofluorescence imaging; normalized: neutral wells 0, TNF-alpha wells 100. activation, % at 7.58 µM. actives 0.37% (n = 260,000). AID 686992;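 active = mean E-selectin-positive cell signal at least 10% of the positive control, reached in at least 60% of replicates, without over 20% cell loss; inconclusive = no rule given, readout overlaps actives, possibly toxicity-flagged; inactive = the rest, including those meeting only one limit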
#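 Assay system: HUVEC primary endothelial cells. Input: 3,000 HUVEC seeded per well. Doses: one compound dose added by pin transfer. Read-out basis: % PE-positive cells. Benchmarks: TNF-alpha high, DMSO low. Detection: immunofluorescence imaging. Buffer or medium: EGM-2, gelatin.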
# S100A4 MyoIIA – blocks human S100A4 binding to myosin IIA peptide. P26447. S100A4/TAMRA-MyoIIA peptide fluorescence polarization. inhibition, % at 10.7 µM. actives 0.14% (n = 360,000). AID 652163;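 active = mean inhibition of at least 70% across replicates, with every replicate also reaching that level; inconclusive = mean inhibition reaches 70% but some replicates fall short; inactive = mean inhibition below 70%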
# Target sequence (P26447 whole entry, looked up): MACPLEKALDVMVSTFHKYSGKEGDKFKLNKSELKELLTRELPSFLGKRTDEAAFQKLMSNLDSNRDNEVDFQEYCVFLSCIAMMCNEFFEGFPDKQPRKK
#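 System – human S100A4 monomer protein, biochemical binding assay · Buffer or medium – Calcium-containing HEPES buffer, pH 7.2 · Timing – 5 min between mix addition and reading · Also added – TAMRA-labelled myosin IIA heavy-chain peptide probe, 5 nM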
# The depositor's hits bear a star; ? = inconclusive; nt = not tested or not shown; ! = not active in a repeat. Only some compounds are listed: those with a hit (about 3.4% of all), similar ones and a draw of the others.
SMILES,ERAP1 inh,AF4-AF9 inh,Ecoli rRNA inh,SIRT5 inh,E-sel inducer,S100A4 MyoIIA
COc1ccc(S(=O)(=O)Nc2ccc3c(c2)C(=O)N([C@H](C)CO)C[C@H](C)[C@H](CN(C)Cc2ccc4c(c2)OCO4)O3)cc1,-0.8,1.0,3.9,16.3*,-0.1,51.6
COc1cccc(C(=O)Nc2ccc3c(c2)C(=O)N(C)C[C@@H](OC)[C@H](C)CN(CCc2ccccc2)[C@@H](C)CO3)c1,nt,0.6,-2.1,10.7,0.1,-18.0
C[C@@H]1CCCCO[C@@H](CN(C)S(=O)(=O)c2ccc(Cl)cc2)[C@@H](C)CN([C@H](C)CO)C(=O)c2cc(NC(=O)Cc3ccccc3)ccc2O1,1.4,1.0,5.9,0.1,0.1,10.6
O=C(Nc1ccc(F)cc1)C1CC2CCC1C2 (centres undefined),-0.5,-10.1,-2.8,-3.8,0.9,-11.1
O=C(C[C@@H]1CC[C@@H](NC(=O)Nc2ccc(C(F)(F)F)cc2)[C@@H](CO)O1)NCCN1CCCC1,0.8,4.1,-1.8,2.6,-0.2,1.9
CC(C)CC#Cc1ccc([C@H]2[C@@H](CO)N3CCCCN(C(=O)Nc4ccccc4)C[C@@H]23)cc1,nt,3.3,-1.6,nt,0.3,nt
CCC(C)(C)C1CCC(=NNc2nc3ccccc3[nH]2)CC1 (centres undefined),0.4,15.2,-13.5,-7.6,nt,-1.2
C[C@@H]1CCCCO[C@@H](CN(C)S(=O)(=O)c2ccc(Cl)cc2)[C@@H](C)CN([C@H](C)CO)C(=O)c2cc(NS(=O)(=O)c3ccc(F)cc3)ccc2O1,3.1,-0.8,2.6,15.1*,nt,2.8
CN(CCO)S(=O)(=O)c1ccc2c(c1)C(=NO)c1cc(S(=O)(=O)N(C)CCO)ccc1-2,0.4,0.3,-27.1*,-1.4,0.0,2.0
CC(C)(C)c1ccc(C(=O)O/N=C(\N)Cc2cccs2)cc1,-4.6,-1.4,-16.6,34.5*,0.0,0.7
C[C@H]1CN([C@@H](C)CO)C(=O)c2cccc(NC(=O)C3CC3)c2O[C@H]1CN(C)S(=O)(=O)c1cn(C)cn1,-2.6,-1.2,2.5,-0.1,-0.2,9.4
O=C(NC(=O)c1ccccc1F)OCc1ccc(Cl)cc1Cl,-0.8,-6.3,-40.2*,-1.6,nt,-1.1
C[C@H]1CN([C@@H](C)CO)C(=O)Cc2cc(NC(=O)Cc3ccccc3)ccc2O[C@H]1CN(C)Cc1ccc(C(=O)Nc2ccccc2N)cc1,-2.0,-1.2,-6.7,0.8,7.2,5.7
C[C@@H]1CCCCO[C@@H](CN(C)Cc2ccc3c(c2)OCO3)[C@@H](C)CN([C@@H](C)CO)C(=O)c2cc(NC(=O)Nc3ccc4c(c3)OCO4)ccc2O1,-2.0,11.7,2.2,2.6,nt,-10.4
CCn1nc(CC(=O)O)c2ccccc2c1=O,0.4,-0.1,16.2,-0.9,185.1*,3.8
C/C=C/c1ccc2c(c1)O[C@H](CN(C)C)[C@@H](C)CN([C@@H](C)CO)S2(=O)=O,-1.7,0.5,1.7,-1.4,0.0,-2.1
Cc1cc(C)c2c(CN3CCOCC3)cc(=O)oc2c1,nt,-2.3,1.2,29.7*,4.5,-7.3
CO[C@H]1CN(C)C(=O)c2ccc(NS(C)(=O)=O)cc2OC[C@@H](C)NC[C@H]1C,0.2,-2.7,1.5,-2.9,1.1,-0.1
COc1ccc2c3c(n(C)c2c1)[C@@H](CO)N(C(=O)CC1CC1)CC31CN(Cc2ccccc2)C1,-1.4,13.4,0.8,-2.5,-0.4,-13.1
CCNC(=O)[C@H]1N[C@H]2c3ccc(-c4cccc(C(=O)N(C)C)c4)c(=O)n3C[C@H]2[C@@H]1CO,1.5,-0.6,1.3,-9.6,-0.8,83.1*
Nc1ccc(Nc2ccc([N+](=O)[O-])cc2[N+](=O)[O-])cc1,5.1,26.6*,3.3,-0.3,nt,-2.3
CN1CCN(CCCNC(=O)c2ccc(Cn3c(=S)[nH]c4ccc(Br)cc4c3=O)cc2)CC1,3.6,7.5,6.3,-7.5,4.3,-0.8
C/C=C/c1ccc([C@H]2[C@@H](CO)N(C(=O)c3cnccn3)C23CN(C(=O)CC)C3)cc1,1.4,-0.4,1.7,1.0,-0.2,-11.6
CCCCCCCCN1C(=O)[C@H](CC(=O)NCC2CCCCC2)C[C@@]2(C(=O)OC)CCCCC=C12,-2.7,0.7,12.6,15.5*,nt,-15.4
COC(=O)c1c(C)nc(C)c(C(=O)OC)c1-c1ccc(OC)cc1,nt,-4.2,-7.1,-3.8,nt,1.0
SMILES,ERAP1 inh,AF4-AF9 inh,Ecoli rRNA inh,SIRT5 inh,E-sel inducer,S100A4 MyoIIA
Cc1nn(-c2ccccc2)c(C)c1/C=N/n1c(-c2ccc(Cl)cc2)n[nH]c1=S,12.2,-3.3,nt,17.5*,nt,0.6
Cc1ccc(NC(=O)c2ccc3c(c2)CCN3S(C)(=O)=O)cc1,-11.0,-0.6,-11.7,20.2*,nt,-12.0
C[C@H](CO)N1C[C@H](C)[C@@H](CN(C)C(=O)NC2CCCCC2)Oc2c(NC(=O)c3cnccn3)cccc2C1=O,2.8,-2.7,1.3,-5.1,0.0,-1.3
COc1ccc2c3c(n(C)c2c1)[C@H](CO)NCC31CN(Cc2ccc(-c3ccccn3)cc2)C1,nt,46.5*,0.1,-0.3,-0.1,-5.1
Cc1cc(C)nc(NC(N)=NC(C)c2ccccc2)n1 (centres undefined),0.5,1.1,-20.4,-2.4,185.3*,9.8
CCCNC(=O)[C@@H]1[C@@H](CO)[C@@H]2Cn3c(ccc(-c4cccc(OC)c4)c3=O)[C@@H]2N1C,1.8,-4.6,0.0,-2.4,0.2,1.3
CCC(=O)Nc1ccc2c(c1)C(=O)N(C)C[C@@H](OC)[C@H](C)CN(C(=O)c1ccccn1)[C@H](C)CO2,2.4,?,3.0,-0.5,0.1,1.1
C[C@@H](NC(=O)C[C@H]1CC[C@@H]2[C@H](COC[C@H](O)CN2Cc2ccc(C(F)(F)F)cc2)O1)c1ccccc1,-2.2,0.9,0.7,13.5,0.2,15.0
CCCCOC(=O)C1CN(c2ccccc2)N=C1C(C)=O (centres undefined),10.3,-2.6,-32.5*,-1.4,-0.7,1.5
CCOC(=O)N1CCN(C2=C(NS(=O)(=O)c3ccccc3)C(=O)c3ccccc3C2=O)CC1,-1.0,26.4*,-24.9,-5.5,nt,-0.9
O=C(NC(=S)NCc1ccc(-c2nc3ccccc3s2)cc1)c1ccco1,nt,nt,nt,nt,-0.3,nt

# Assay outcomes from PubChem.
